# Screening data from PubChem BioAssay.
# Hsp70 act: switches on Hsp70 transcription; 0.04% of 200,000 active; AID 1203; activation, % at 10 µM; HeLa Hsp70 promoter luciferase reporter, luminescence; scaled: vehicle 0, proteasome-inhibitor control 100%;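 active = activation above the mean across all tested compounds plus 3 SD, cutoff set per campaign, cut at about 5.5% in these data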;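 also: 100% = MG132 at 30 µM as the positive control and 0% = DMSO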
# HSF1 inhib: HSF1 inhibition. 0.77% of 300,000 active. activity change, negative = inhibition, % at 7.5 µM (by protocol). NIH3T3-HGL HSE-luciferase, MG132-induced, luminescence 8 h; active compounds read low;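 active = more than half of replicate wells show activity change below -50%, luminescence cut by over half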;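 also: luciferase reports HSF-1 transcriptional activity via heat shock element; 0% = median of DMSO wells and -100% = zero luminescence signal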
# L major viab: inhibitors of Leishmania major promastigote growth. Leishmania major promastigotes, resazurin fluorescence viability. inhibition, % at 10 µM. 9% of 200,000 active; in the data active = inhibition above about 50%;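 also: promastigotes grown with compound for 44 hours at 28 °C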
# T cruzi inh: T. cruzi replication inhibition; T. cruzi beta-gal in NIH3T3, luminescence, 90 h; inhibition, % (concentration not given with the values); 1.4% of 300,000 active; AID 1885;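 active = mean inhibition across valid replicates above about 55%, limit read from the data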;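 also: signal also drops with host cell toxicity which is not excluded here; 0% = plate median of DMSO wells and 100% = zero luminescence signal; higher percent means less beta-gal luminescence so fewer parasites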
#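 assay system = mouse NIH/3T3 fibroblasts infected with β-gal-expressing T. cruzi Tulahuen C4 | input = 5,000 NIH/3T3 host cells per well | buffer or medium = DMEM plus 2% FBS | timing = 3 h host attachment, then at least 90 h co-culture | measured by = GalScreen luminescence, 60 min | evaluation = luminescence reflecting intracellular parasite burden, expressed as percent inhibition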
# HSF-1 act: increases HSF-1 driven luciferase reporter signal. NIH3T3-HGL HSF-1 luciferase reporter, MG132, 8 h; 100% = twice DMSO control signal. activation, % at 9 µM. 1.7% of 300,000 active. AID 504408;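 active = mean replicate activation of at least 50% with a set share of replicates each reaching 50%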;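 also: 0% = median of the neutral control wells and 100% = twice that signal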
# Active calls of the source: *; · = no result shown. The entries come from a sample that favours hits as a whole.
SMILES,Hsp70 act,HSF1 inhib,L major viab,T cruzi inh,HSF-1 act
O=C1N/C(=N/O)S/C1=C/c1cccc([N+](=O)[O-])c1,-0.2,·,-2.0,-13.9,·
O=C(Nc1cccc(N2C(=O)C=CC2=O)c1)c1cccs1,·,-23.0,·,61.2*,-13.8
O=C(O)/C(=C\c1ccccc1)c1ccc2ccccc2c1,·,-3.0,·,-7.4,-10.3
O=C(Nc1nc(-c2cccs2)cs1)c1cccc(S(=O)(=O)N2CCCCC2)c1,-0.6,-49.0,28.0,61.6*,-61.8
Cc1ccc(C)c(S(=O)(=O)Nc2cc(SCC(=O)O)c(O)c3ccccc23)c1,-0.3,·,99.7*,·,·
CN1CCN(C(=O)CCN2C(=O)/C(=C\c3ccccc3F)SC2=S)CC1,·,2.8,·,1.0,5.5
C[C@H](c1ccccc1)n1nnc(COCc2ccccc2)c1C#CCOCc1ccccc1,·,7.2,·,8.2,-13.6
CC(C)(c1ccccc1)c1ccc(OCCCNCCO)cc1,0.0,-1.6,100.4*,-9.9,1.4
CC1CCC(NC(=O)Cn2c(=O)oc3ccccc32)CC1 (stereo not given),·,9.9,·,0.3,4.6
O=C(CSc1nnnn1-c1cccc2ccccc12)Nc1ccc(N2CCOCC2)c(Cl)c1,-0.2,23.3,4.8,73.2*,31.6
O=C(Nc1ccncc1)Nc1cccc(Cl)c1,·,5.8,·,43.3,5.3
CCOC(=O)c1cccc(Nc2ncnc3ccc(C)cc23)c1,-0.2,0.1,56.0*,33.1,29.7
O=C(CN(Cc1ccccc1)C(=O)c1cccc([N+](=O)[O-])c1)Nc1c(Cl)cc(Cl)cc1Cl,-0.7,4.8,27.3,13.4,-6.8
Cc1cccc(N2CCN(C(=O)CCN3C(=S)NC(C)(C)CC3C)CC2)c1C (stereo not given),0.4,0.6,65.2*,3.9,-11.5
N#CCSc1nc2c(sc(=S)n2Cc2ccco2)c(=O)n1-c1ccc(F)cc1,0.2,23.0,95.5*,42.1,34.8
Cc1sc2nc(C3CC3)nc(SCC(=O)N3CC(=O)Nc4ccccc43)c2c1C,-0.2,-4.0,2.1,-10.3,-5.9
COc1cccc(N2CCN(CC(=O)c3c[nH]c4ccc(OC)cc34)CC2C)c1 (stereo not given),-0.1,-2.1,73.2*,7.5,-6.1
Cc1ccc(NC(=O)CSc2nnc(-c3cccs3)o2)cc1S(=O)(=O)N1CCCCC1,0.2,-4.5,-1.0,-1.9,4.6
COc1ccc(C2CC(C)(c3ccc(OC)cc3OC)Nc3ccccc3N2)c(OC)c1 (stereo not given),-0.2,-4.8,62.4*,73.5*,13.1
Cc1cc(NCCN2CCOCC2)n2c(nc3ccccc32)c1C#N,-0.2,-4.8,4.0,10.1,-2.4
CCOC(=O)C1=C(CSCC(=O)OC)NC(=O)NC1c1cc(C)ccc1C (stereo not given),-0.4,2.4,2.2,-1.5,14.0
COC(=O)C1=C(SC)N(c2ccccc2)C(c2ccccc2)CC1=O (stereo not given),-0.4,-3.7,-1.8,-10.8,20.7
CC(Oc1ccc(Br)cc1)C(=O)NCC(C)(C)N1CCOCC1 (stereo not given),·,17.1,·,-8.0,17.5
NS(=O)(=O)c1ccc(CCNCc2ccccc2OCc2ccc(F)cc2)cc1,·,10.0,·,-5.8,4.7
Cc1cccc(CN2CCNC2=O)c1,0.4,-71.1*,5.8,-8.7,-77.1
SMILES,Hsp70 act,HSF1 inhib,L major viab,T cruzi inh,HSF-1 act
COc1ccc(OC)c(CNC(=O)CCN2C(=O)COc3ccccc32)c1,-0.4,1.0,-3.2,-1.6,-4.4
CCOc1ccccc1C(=O)N1CCN(C(c2ccccc2)c2ccccc2)CC1,-0.1,-0.4,95.3*,29.7,-9.3
Cc1cc(C)cc(OCC(O)CN2CC(C)OC(C)C2)c1 (stereo not given),·,-62.7*,·,7.2,-71.2
CC(C)Nc1nc(Oc2ccc(=O)n(-c3ccccc3)n2)nc(N(C)C)n1,·,-3.7,·,9.9,-1.6
O=S(=O)(NCc1ccccc1)NCc1cccc(C(F)(F)F)c1,-0.4,-4.5,-1.7,-2.1,-1.1
CC(=C1C(=O)c2ccccc2C1=O)N1CCc2ccccc2C1,-0.1,4.5,92.4*,-21.7,5.3
CC(Sc1nc(-c2ccc(F)cc2)cs1)C(=O)Nc1ccc(Cl)cn1 (stereo not given),-0.2,2.9,61.1*,-11.3,16.8
COc1ccc(-c2nc(NC(=O)c3ccc(OCC(=O)Nc4ccc(F)cc4)c(OC)c3)sc2C)cc1,-0.4,-34.2,69.0*,-7.1,-42.6
